Eight compounds from ChEMBL document CHEMBL1932931, “Analogues of doxanthrine reveal differences between the dopamine D1 receptor binding properties of chromanoisoquinolines and hexahydrobenzo[a]phenanthridines” (Eur J Med Chem, 2012) can be followed below.

pKi: −log10 of the molar value.

The nature of experiment [1]: Selectivity ratio of Ki for dopamine D1 receptor to Ki for dopamine D2 receptor.
Experiment [2] in a line: Displacement of [3H]SCH-23390 from dopamine D1-like receptor in porcine striatal homogenates after 30 mins by scintillation counting. It is filed as tissue-based, Sus scrofa. In a few lines:
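Fresh porcine striatum was homogenized in 20 mM Hepes/0.32 M sucrose (pH 7.4), and the P2 membrane pellet was washed in 50 mM Tris (pH 7.4) and stored at -80 °C. Incubation was 30 min at 37 °C, then filtration and scintillation counting. Values are means ± SEM of 4-11 independent experiments.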
(Loss of bound radioactivity is the signal in a displacement assay; it reports binding, not function.)

A short description of experiment [3]: Displacement of [3H]spiperone from dopamine D2-like receptor in porcine striatal homogenates after 30 mins by scintillation counting. It is filed as tissue-based, Sus scrofa.
The species named for experiment [4] is Sus scrofa. As to the kind of experiment: Selectivity ratio of Ki for dopamine D2-like receptor in porcine striatal homogenates to Ki for dopamine D1-like receptor in porcine striatal homogenates. It is filed as tissue-based.
The target in experiment [5] is D(2) dopamine receptor (Homo sapiens, UniProt P14416). Briefly: Binding affinity to dopamine D2 receptor.
Chain of D(2) dopamine receptor (P14416 whole entry): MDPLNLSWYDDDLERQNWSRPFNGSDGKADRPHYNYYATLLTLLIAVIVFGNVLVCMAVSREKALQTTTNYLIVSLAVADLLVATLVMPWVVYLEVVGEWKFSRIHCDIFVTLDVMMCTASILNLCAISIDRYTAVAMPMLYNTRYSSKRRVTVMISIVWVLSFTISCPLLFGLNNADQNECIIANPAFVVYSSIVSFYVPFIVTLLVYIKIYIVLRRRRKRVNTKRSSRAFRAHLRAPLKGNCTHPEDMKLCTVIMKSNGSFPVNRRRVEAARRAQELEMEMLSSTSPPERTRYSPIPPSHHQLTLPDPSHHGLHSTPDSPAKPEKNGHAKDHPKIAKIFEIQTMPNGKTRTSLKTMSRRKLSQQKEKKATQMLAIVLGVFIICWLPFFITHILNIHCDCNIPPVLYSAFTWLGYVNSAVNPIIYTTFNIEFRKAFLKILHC

Regarding `Cc1ccc2c(c1)[C@@H]1c3cc(O)c(O)cc3CC[C@H]1NC2`, the Ratio Ki in experiment [1] was determined as 34.7.

Take `Oc1cc2c(cc1O)[C@H]1c3cc(F)ccc3CN[C@@H]1CO2` (racemic): the pKi (commonly −log10 of the Ki, conventionally taken in molar units) in experiment [2] was 6.96; in experiment [3], 6.13. For the same compound, the Ratio Ki in experiment [4] amounted to 8.5.

Turning to `Cc1ccc2c(c1)[C@@H]1c3cc(O)c(O)cc3OC[C@H]1NC2` (racemic), the negative logarithm of the Ki (pKi) in experiment [2] was 6.82; in experiment [3] it was 5.17. For the same compound, in experiment [4], the Ratio Ki was 55.

As for `CCc1ccc2c(c1)[C@@H]1c3cc(O)c(O)cc3OC[C@H]1NC2` (racemic), the pKi was 6.74 in experiment [2] and 5.19 in experiment [3]. Also, the Ratio Ki in experiment [4] was 49.

The compound `CCc1ccc2c(c1)[C@@H]1c3cc(O)c(O)cc3CC[C@H]1NC2` gave a negative logarithm of the Ki (pKi) in experiment [5] of 6.38. Besides, the Ratio Ki in experiment [1] worked out at 14.5.

`CN1CCc2cc(Cl)c(O)cc2[C@@H](c2ccccc2)C1`: in experiment [2], the pKi was 9.34.

With `Oc1cc2c(cc1O)[C@H]1c3ccccc3CN[C@@H]1CS2` (racemic), the values for the negative logarithm of the Ki (pKi) in experiment [2] and in experiment [3] were 6.70 and 5.60, respectively. The Ratio Ki in experiment [4] turned out to be 15.

On to `Oc1cc2c(cc1O)[C@H]1c3cc(C(F)(F)F)ccc3CN[C@@H]1CO2` (racemic), for which the negative logarithm of the Ki (pKi) in experiment [2] is 6.24; in experiment [3], 5.16. Besides, the Ratio Ki in experiment [4] came to 14.
